Active and inactive are the calls of the source. The rule behind the calls is not given here.
Key:
Aspergillus flavus [1] = assay: Antifungal activity against Aspergillus flavus 3 after 48 hrs by broth micromethod assay; format: functional
How it was run: (§1)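 Broth microdilution in YNB with 0.5% glucose, phosphate buffer pH 7, using ten 2-fold dilutions (50-0.097 µg/mL). Inoculum from 24-48 h Sabouraud agar cultures, final 5 × 10^2 cells for C. albicans and C. kefyr, 5 × 10^3 cells/conidia for C. glabrata, Cryptococcus neoformans and Aspergillus. Incubated at 35 °C up to 72 h, read every 24 h. MIC is the complete absence of growth versus medium controls.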

Fusarium oxysporum [2] = assay: Antifungal activity against Fusarium oxysporum ITEM 149 at 15 ug/disk by paper disk method; format: functional; settings: read-out: IZ
How it was run: (§2)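 Agar diffusion: a 0.7% water-agar overlay carrying 10^4 conidia/mL (or yeast cells) is poured on PDA. 6-mm cellulose disks loaded with methanolic compound at 5 or 15 µg/disk are air-dried and applied, with nystatin as comparator. Plates incubated 24-72 h at 25 °C; inhibition halo diameter read from three disks. Agar under each disk is subcultured on PDA to score fungicidal/fungistatic effect. Experiment run twice and averaged.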

Alternaria alternata [3] = assay: Antifungal activity against Alternaria alternata ITEM 750 at 15 ug/disk by paper disk method; format: functional; settings: read-out: IZ; how it was run: as §2
Wickerhamomyces anomalus [4] = assay: Antifungal activity against Pichia anomala ITEM 1661 at 15 ug/disk by paper disk method; format: functional; settings: Hansenula anomala; read-out: IZ
How it was run: (§3)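 Agar overlay disk diffusion on plant-derived filamentous fungi and yeasts: 0.7% water-agar seeded with 10^4 conidia/mL or a yeast cell suspension, poured over PDA. 6-mm cellulose disks were loaded from methanolic solutions and air-dried, with nystatin as comparator. Plates ran 24-72 h at 25 °C; inhibition halo was measured over three disks. Agar beneath disks was subcultured on PDA to separate fungicidal from fungistatic, scored in four classes; run twice, averaged.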

Alternaria alternata [5] = assay: Antifungal activity against Alternaria alternata ITEM 511 at 15 ug/disk by paper disk method; format: functional; settings: read-out: IZ; how it was run: as §2
[6] = test system: Colletotrichum gloeosporioides; assay: Antifungal activity against Colletotrichum gloeosporioides ITEM 1729 at 15 ug/disk by paper disk method; format: functional; settings: read-out: IZ; how it was run: as §2
Aspergillus fumigatus = assay: Antifungal activity against Aspergillus fumigatus 1 after 72 hrs by broth micromethod assay; format: functional; how it was run: as §1
Solanum lycopersicum [7] = assay: Stimulation of root elongation in tomato at 10^-5 M; format: functional, organism-based
How it was run: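 Tomato seeds were surface-sterilized in 4% NaClO for 10 min and pregerminated 3 days in the dark. They were then placed 10 per dish on filter paper wetted with 2 mL of compound in 1% MeOH (10^-4 or 10^-5 M) and held 4 days at 25 °C under a 12-h photoperiod. Shoot and rootlet lengths were measured against control; done in triplicate, repeated once.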

Fusarium acuminatum = assay: Antifungal activity against Fusarium acuminatum ITEM 795 at 15 ug/disk by paper disk method; format: functional; settings: read-out: IZ; how it was run: as §2
Cryptococcus neoformans [8] = assay: Antifungal activity against Cryptococcus neoformans 13 after 48 hrs by broth micromethod assay; format: functional; how it was run: as §1
Candida albicans [9] = assay: Antifungal activity against Candida albicans at 50 ug/disk by paper disk method; format: functional, organism-based
Botrytis cinerea = assay: Antifungal activity against Botrytis cinerea ITEM 966 at 15 ug/disk by paper disk method; format: functional; settings: read-out: IZ; how it was run: as §2
Aspergillus niger [10] = assay: Antifungal activity against Aspergillus niger 2 after 72 hrs by broth micromethod assay; format: functional; how it was run: as §1
Aspergillus niger [11] = assay: Antifungal activity against Aspergillus niger 2 after 48 hrs by broth micromethod assay; format: functional; how it was run: as §1
Kluyveromyces lactis = assay: Antifungal activity against Kluyveromyces lactis ITEM 1656 at 15 ug/disk by paper disk method; format: functional; settings: read-out: IZ; how it was run: as §3
Cryptococcus neoformans [12] = assay: Antifungal activity against Cryptococcus neoformans 14 after 48 hrs by broth micromethod assay; format: functional; how it was run: as §1
Aspergillus parasiticus = assay: Antifungal activity against Aspergillus parasiticus ITEM 11 at 15 ug/disk by paper disk method; format: functional; settings: read-out: IZ; how it was run: as §2
Starmera dryadoides = assay: Antifungal activity against Pichia dryadoides ITEM 1663 at 15 ug/disk by paper disk method; format: functional; settings: Liangdongia dryadoides; read-out: IZ; how it was run: as §3
Wickerhamomyces anomalus [13] = assay: Antifungal activity against Pichia anomala ITEM 1625 at 15 ug/disk by paper disk method; format: functional; settings: Hansenula anomala; read-out: IZ; how it was run: as §3
Candida albicans [14] = assay: Antifungal activity against Candida albicans 2 after 24 hrs by broth micromethod assay; format: functional; how it was run: as §1
Pichia kluyveri = assay: Antifungal activity against Pichia kluyveri ITEM 1649 at 15 ug/disk by paper disk method; format: functional; how it was run: as §3
Aspergillus niger [15] = assay: Antifungal activity against Aspergillus niger 2 after 24 hrs by broth micromethod assay; format: functional; how it was run: as §1
Cicer arietinum = assay: Phytotoxicity in chickpea leaf assessed as necrosis in the leaf at 10^-3 M by leaf puncture assay; format: organism-based; settings: in vivo, 1000 µM
How it was run: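 Tomato and chickpea leaves were punctured and treated with toxin dissolved in MeOH and diluted with water (final 4% MeOH), tested from 10^-2 to 10^-7 M. Chlorosis and necrosis were recorded visually as spot symptoms.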

Nakaseomyces glabratus = assay: Antifungal activity against Candida glabrata at 50 ug/disk by paper disk method; format: functional, organism-based
[16] = test system: Meyerozyma guilliermondii; assay: Antifungal activity against Candida guilliermondii ITEM 1638 at 15 ug/disk by paper disk method; format: functional; settings: read-out: IZ; how it was run: as §2
Solanum lycopersicum [17] = assay: Phytotoxicity in tomato stem assessed as chlorosis in the leaf at 10^-3 M by tomato cutting assay; format: organism-based; settings: in vivo, 1000 µM
How it was run: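 Young greenhouse tomato plants were cut, and the stems were immersed in toxin solutions (MeOH stock diluted with water; 10^-3 to 10^-6 M). They were held 24 h at 22 °C under a 12-h photoperiod, then moved to distilled water for 48 h more, and symptoms were scored visually.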

Fusarium oxysporum [18] = assay: Antifungal activity against Fusarium oxysporum ITEM 1462 at 15 ug/disk by paper disk method; format: functional; settings: read-out: IZ; how it was run: as §2
Candida maltosa = assay: Antifungal activity against Candida maltosa ITEM 1639 at 15 ug/disk by paper disk method; format: functional; settings: read-out: IZ; how it was run: as §2
Candida albicans [19] = assay: Antifungal activity against Candida albicans Y01009 after 24 hrs by broth micromethod assay; format: functional; how it was run: as §1
Cryptococcus neoformans [20] = assay: Antifungal activity against Cryptococcus neoformans at 50 ug/disk paper disk method; format: functional, organism-based
Ascochyta rabiei [21] = assay: Antifungal activity against Ascochyta rabiei ITEM 1067 at 15 ug/disk by paper disk method; format: functional; settings: read-out: IZ; how it was run: as §2
[22] = test system: Penicillium brevicompactum; assay: Antifungal activity against Penicillium brevicompactum ITEM 449 at 15 ug/disk by paper disk method; format: functional; settings: read-out: IZ; how it was run: as §3
Alternaria citri = assay: Antifungal activity against Alternaria citri ITEM 466 at 15 ug/disk by paper disk method; format: functional; settings: read-out: IZ
How it was run: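 Agar overlay diffusion: 0.7% water-agar with 10^4 conidia/mL of test fungus poured over PDA; 6-mm cellulose disks impregnated with methanolic compound solution, air-dried. Incubated 25 °C for 24-72 h by fungus; growth-inhibition halo diameter from three replicate disks. Agar under disks then subcultured on PDA to score fungicidal/fungistatic classes. Repeated twice, averaged.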

Aspergillus flavus [23] = assay: Antifungal activity against Aspergillus flavus 3 after 72 hrs by broth micromethod assay; format: functional; how it was run: as §1
Fusarium verticillioides = assay: Antifungal activity against Fusarium moniliforme ITEM 1497 at 15 ug/disk by paper disk method; format: functional; settings: read-out: IZ; how it was run: as §2
Cryptococcus neoformans [24] = assay: Antifungal activity against Cryptococcus neoformans 14 after 72 hrs by broth micromethod assay; format: functional; how it was run: as §1
Cryptococcus neoformans [25] = assay: Antifungal activity against Cryptococcus neoformans 14 after 24 hrs by broth micromethod assay; format: functional; how it was run: as §1
Ascochyta rabiei [26] = assay: Antifungal activity against Ascochyta rabiei ITEM 466 at 5 ug/disk by paper disk method; format: functional, organism-based; how it was run: as §2
[27] = test system: Meyerozyma guilliermondii; assay: Antifungal activity against Pichia guilliermondii ITEM 1644 at 15 ug/disk by paper disk method; format: functional; settings: read-out: IZ; how it was run: as §3
Saccharomyces cerevisiae = assay: Antifungal activity against Saccharomyces cerevisiae ITEM 1633 at 15 ug/disk by paper disk method; format: functional; settings: read-out: IZ; how it was run: as §3

| SMILES | Activity (Aspergillus flavus [1]) | zone of inhibition at 15 µg/disc (Fusarium oxysporum [2]) | zone of inhibition at 15 µg/disc (Alternaria alternata [3]) | zone of inhibition at 15 µg/disc (Wickerhamomyces anomalus [4]) | zone of inhibition at 15 µg/disc (Alternaria alternata [5]) | zone of inhibition at 15 µg/disc [6] | Activity (Aspergillus fumigatus) | Activity (Solanum lycopersicum [7]) | zone of inhibition at 15 µg/disc (Fusarium acuminatum) | Activity (Cryptococcus neoformans [8]) | Activity (Candida albicans [9]) | zone of inhibition at 15 µg/disc (Botrytis cinerea) | Activity (Aspergillus niger [10]) | Activity (Aspergillus niger [11]) | zone of inhibition at 15 µg/disc (Kluyveromyces lactis) | Activity (Cryptococcus neoformans [12]) | zone of inhibition at 15 µg/disc (Aspergillus parasiticus) | zone of inhibition at 15 µg/disc (Starmera dryadoides) | zone of inhibition at 15 µg/disc (Wickerhamomyces anomalus [13]) | Activity (Candida albicans [14]) | other results |
| --- | --- | --- | --- | --- | --- | --- | --- | --- | --- | --- | --- | --- | --- | --- | --- | --- | --- | --- | --- | --- | --- |
| CCCCCCC(C)C/C(C)=C\C(C)/C=C(C)/C=C/C(O)C(C)(C)c1cc(O)c([C@@H]2O[C@@H](CO)C[C@@H](O)[C@@H]2O)c(=O)o1 (stereo not given in full) [DEXOYFUSAPYRONE] | 1.56 µg/mL | 4 mm | 10.5 mm | 0 mm | 11 mm | 13.8 mm | 3.12 µg/mL | Active | 0 mm | 6.25 µg/mL | inactive | 13.5 mm | 1.56 µg/mL | 1.56 µg/mL | 0 mm | 3.12 µg/mL | 12.7 mm | 0 mm | 0 mm | >50 µg/mL | Activity (Pichia kluyveri): 0 mm; Activity (Aspergillus niger [15]): 1.56 µg/mL; Activity (Cicer arietinum): Active; Activity (Nakaseomyces glabratus): inactive; zone of inhibition at 15 µg/disc [16]: 0 mm; Activity (Solanum lycopersicum [17]): Not Active; zone of inhibition at 15 µg/disc (Fusarium oxysporum [18]): 0 mm; zone of inhibition at 15 µg/disc (Candida maltosa): 0 mm; Activity (Candida albicans [19]): >50 µg/mL; Activity (Cryptococcus neoformans [20]): Active; zone of inhibition at 15 µg/disc (Ascochyta rabiei [21]): 12 mm; zone of inhibition at 15 µg/disc [22]: 10.5 mm; zone of inhibition at 15 µg/disc (Alternaria citri): 9.2 mm; Activity (Aspergillus flavus [23]): 1.56 µg/mL; zone of inhibition at 15 µg/disc (Fusarium verticillioides): 0 mm; Activity (Cryptococcus neoformans [24]): 3.12 µg/mL; Activity (Cryptococcus neoformans [25]): 3.12 µg/mL; Activity (Ascochyta rabiei [26]): Active; zone of inhibition at 15 µg/disc [27]: 0 mm; zone of inhibition at 15 µg/disc (Saccharomyces cerevisiae): 0 mm |
| CCCCCCC(C)C/C(C)=C\C(/C=C(C)/C=C/C(O)C(C)(C)c1cc(O)c([C@@H]2O[C@@H](CO)C[C@@H](O)[C@@H]2O)c(=O)o1)CO (stereo not given in full) [FUSAPYRONE] | 1.56 µg/mL | 27.7 mm | 18.7 mm | 0 mm | 18 mm | 31.8 mm | 1.56 µg/mL | Active | 17.8 mm | 6.25 µg/mL | inactive | 29.3 mm | 1.56 µg/mL | 1.56 µg/mL | 0 mm | 3.12 µg/mL | 27.5 mm | 0 mm | 0 mm | >50 µg/mL | Activity (Pichia kluyveri): 0 mm; Activity (Aspergillus niger [15]): 1.56 µg/mL; Activity (Cicer arietinum): Active; Activity (Nakaseomyces glabratus): inactive; zone of inhibition at 15 µg/disc [16]: 0 mm; Activity (Solanum lycopersicum [17]): Not Active; zone of inhibition at 15 µg/disc (Fusarium oxysporum [18]): 28.3 mm; zone of inhibition at 15 µg/disc (Candida maltosa): 0 mm; Activity (Candida albicans [19]): >50 µg/mL; Activity (Cryptococcus neoformans [20]): Active; zone of inhibition at 15 µg/disc (Ascochyta rabiei [21]): 35.8 mm; zone of inhibition at 15 µg/disc [22]: 30 mm; zone of inhibition at 15 µg/disc (Alternaria citri): 18 mm; Activity (Aspergillus flavus [23]): 1.56 µg/mL; zone of inhibition at 15 µg/disc (Fusarium verticillioides): 20.1 mm; Activity (Cryptococcus neoformans [24]): 3.12 µg/mL; Activity (Cryptococcus neoformans [25]): 3.12 µg/mL; Activity (Ascochyta rabiei [26]): Active; zone of inhibition at 15 µg/disc [27]: 0 mm; zone of inhibition at 15 µg/disc (Saccharomyces cerevisiae): 0 mm |
